Experimental data from ChEMBL document CHEMBL1121994, “Ammonium 7H-purin-6-yl 1-Thio-beta-D-glucopyranosiduronate, a latent, selective anticancer agent” (J Med Chem, 1982).

How the values were obtained:
Format in all cases: ADME
[1] = Maximum velocity was determined at pH 3.38
Method in brief: (§1)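 Bovine β-glucuronidase in 0.1 M potassium acetate buffer, μ = 0.1 M (KCl), 30 °C. Substrate 4.0×10⁻⁴ to 4.8×10⁻³ M final. Enzyme (30 FU; 42 000 FU when substrate was given in Me₂SO) was added after 20 min; at pH 3.38 the substrate was also added after 20 min. Initial rates came from ΔA/min at 324 nm (Δε = 2×10⁴ M⁻¹cm⁻¹), in duplicate. Vmax was normalized per Fishman unit.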

[2] = Maximum velocity was determined at pH 4.4; method in brief: as §1
[3] = Maximum velocity was determined at pH 4.7; method in brief: as §1
[4] = Maximum velocity was determined at pH 5.58; method in brief: as §1
Bos taurus [5] = species on record: Bos taurus; test: Michaelis constant for hydrolysis catalyzed by Bovine Liver beta-Glucuronidase at pH 3.38; conditions: cattle; method in brief: as §1
Bos taurus [6] = species on record: Bos taurus; test: Michaelis constant for hydrolysis catalyzed by Bovine Liver beta-Glucuronidase at pH 4.40; conditions: cattle, pH 4.4; method in brief: as §1
Bos taurus [7] = species on record: Bos taurus; test: Michaelis constant for hydrolysis catalyzed by Bovine Liver beta-Glucuronidase at pH 4.7; conditions: cattle; method in brief: as §1
Bos taurus [8] = species on record: Bos taurus; test: Michaelis constant for hydrolysis catalyzed by Bovine Liver beta-Glucuronidase at pH 5.58; conditions: cattle; method in brief: as §1
[9] = Maximum velocity was determined at pH 4.40; conditions: pH 4.4; method in brief: as §1

NC(=O)C1OC(Sc2[nH]cnc3ncnc2-3)C(O)C(O)C1O (stereo unspecified)
Vmax [1]: 7.85e-11
Vmax [2]: 1.24e-10
Vmax [3]: 9.85e-11
Vmax [4]: 8.8e-11
Vmax / Km (Bos taurus [5]): 8.8e-9
Vmax / Km (Bos taurus [6]): 1.06e-8
Vmax / Km (Bos taurus [7]): 1.06e-8
Vmax / Km (Bos taurus [8]): 1.04e-8

N.O=C(O)C1OC(Sc2[nH]cnc3ncnc2-3)C(O)C(O)C1O (stereo unspecified)
Vmax [1]: 3.73e-8
Vmax [9]: 3.95e-8
Vmax [3]: 3.92e-8
Vmax [4]: 2.18e-8
Vmax / Km (Bos taurus [5]): 0.000659
Vmax / Km (Bos taurus [6]): 0.000409
Vmax / Km (Bos taurus [7]): 0.000297
Vmax / Km (Bos taurus [8]): 0.0000951
